In ChEMBL document CHEMBL1144432, “New inhibitors of rabbit muscle triose-phosphate isomerase” (Bioorg Med Chem Lett, 2005):

Columns and labels:
[1] = Inhibitory concentration against class II fructose-bisphosphate aldolase
[2] = molecular target: T1, Triosephosphate isomerase (Oryctolagus cuniculus, UniProt P00939); assay: Inhibitory concentration against rabbit muscle triose-phosphate isomerase; set-up: species or system Muscle tissue
[3] = molecular target: T1, Triosephosphate isomerase; assay: Binding affinity against rabbit muscle triose-phosphate isomerase; set-up: species or system Muscle tissue
In short: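 Rabbit muscle TIM, converting G3P to DHAP, was coupled to a large excess of glycerol-3-phosphate dehydrogenase. NADH consumption was followed at 340 nm. The G3P level was estimated enzymatically with the same coupled system. The cuvette was preincubated 10 min at 25 C, and the reaction was started with G3P (0–250). Inhibitor was tested at 0–30 µM, with inhibition analysed on double-reciprocal plots against 1/[G3P].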

[4] = Binding affinity against class II fructose-bisphosphate aldolase

T1 sequence (P00939 whole entry): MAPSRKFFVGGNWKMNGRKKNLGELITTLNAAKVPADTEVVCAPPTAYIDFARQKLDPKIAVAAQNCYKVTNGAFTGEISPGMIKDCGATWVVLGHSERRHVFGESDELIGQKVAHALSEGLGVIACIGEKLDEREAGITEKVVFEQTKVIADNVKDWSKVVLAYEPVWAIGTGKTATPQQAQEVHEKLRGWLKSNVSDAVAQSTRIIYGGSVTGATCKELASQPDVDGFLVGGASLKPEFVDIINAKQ

Structure (SMILES)	IC50 [1] [µM]	IC50 [2] [µM]	Ki [3] [µM]	Ki [4] [µM]
NNC(=O)CCP(=O)(O)O	3630	27000		
NNC(=O)COP(=O)(O)O [PHOSPHORIC ACID MONOHYDRAZINOCARBONYLMETHYL ESTER]			111	0.34
O=C(CCP(=O)(O)O)NO			159	145
N/C(COP(=O)(O)O)=N/O			4.5	2.3
N/C(CCP(=O)(O)O)=N\O	3420	9600		
O=C(COP(=O)(O)O)NO [PHOSPHOGLYCOLOHYDROXAMATE]			3	0.01
